Data set [1] has as its system Vero. The data set can be described thus: Cytotoxicity against african green monkey Vero cells assessed as tumor growth inhibition after 48 hrs by sulforhodamine B assay. Format: cell-based. As to conditions: chlorocebus sabaeus. In outline:
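Non-tumor lines (human HaCaT keratinocytes; Vero) in RPMI 1640 with 5% FBS, with penicillin/streptomycin added to experimental cultures. 48 h exposure at 0.25–250 µg/mL (DMSO/RPMI), 37 °C, 5% CO2. TCA fixation at time zero and at end, sulforhodamine B protein stain, absorbance 540 nm. TGI (total growth inhibition) from non-linear regression of the dose-response curve.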

For data set [2], the system named is NCI-H460. The data set can be described thus: Antiproliferative activity against human NCI-H460 cells after 48 hrs by sulforhodamine B assay. As to conditions: NCI-H460, 48 h. Format: functional. In short, it runs like this:
(§1)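 Tumor cells grown in RPMI 1640 with 5% fetal bovine serum, with penicillin/streptomycin in experimental cultures. Exposed in 96-well plates to samples in DMSO/RPMI at 0.25, 2.5, 25 and 250 µg/mL, 37 °C, 5% CO2, 48 h. Fixed with 50% trichloroacetic acid before (T0) and after treatment, protein stained with sulforhodamine B and read at 540 nm. GI50, TGI and LC50 in µg/mL from dose-response curves by non-linear regression.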
In general terms: The SRB assay estimates cell density from bound dye.

Data set [3] can be described thus: Antiproliferative activity against human PC3 cells assessed as tumor growth inhibition after 48 hrs by sulforhodamine B assay. Format: functional. As to conditions: PC-3, 48 h. In outline:
as §1

Data set [4] concerns 786-0. The data set can be described thus: Antiproliferative activity against human 786-0 cells assessed as tumor growth inhibition after 48 hrs by sulforhodamine B assay. It is filed as functional. As to conditions: 786-0, 48 h. In short, it runs like this:
as §1

For data set [5], the system named is U-251. Nature of the data set: Antiproliferative activity against human U251 cells after 48 hrs by sulforhodamine B assay. As to conditions: U-251, 48 h. It is filed as functional. In outline:
as §1

A short description of data set [6]: Antiproliferative activity against human OVCAR3 cells assessed as tumor growth inhibition after 48 hrs by sulforhodamine B assay. Format: functional. Conditions: OVCAR-3, 48 h. In short, it runs like this: as §1
Data set [7] relates to MCF7. Nature of the data set: Antiproliferative activity against human MCF7 cells after 48 hrs by sulforhodamine B assay. It is filed as functional. Conditions: MCF7, 48 h. In outline: as §1
Data set [8] deals with 786-0. Nature of the data set: Antiproliferative activity against human 786-0 cells after 48 hrs by sulforhodamine B assay. It is filed as functional. Conditions: 786-0, 48 h. In outline: as §1
Data set [9] has as its system NCI-H460. Nature of the data set: Antiproliferative activity against human NCI-H460 cells assessed as tumor growth inhibition after 48 hrs by sulforhodamine B assay. It is filed as functional. Conditions: NCI-H460, 48 h. In short, it runs like this:
as §1

The subject of data set [10] is U-251. Nature of the data set: Cytotoxicity against human U251 cells. Format: cell-based.
For data set [11], the system named is NCI/ADR-RES. The data set can be described thus: Antiproliferative activity against human NCI/ADR-RES cells assessed as tumor growth inhibition after 48 hrs by sulforhodamine B assay. It is filed as functional. In outline: as §1
Data set [12] deals with MCF7. The data set can be described thus: Antiproliferative activity against human MCF7 cells assessed as tumor growth inhibition after 48 hrs by sulforhodamine B assay. Format: functional. As to conditions: MCF7, 48 h. In outline: as §1
In data set [13] the test system is Vero. Nature of the data set: Cytotoxicity against african green monkey Vero cells after 48 hrs by sulforhodamine B assay. Format: cell-based. As to conditions: chlorocebus sabaeus.
The nature of data set [14]: Antiproliferative activity against human OVCAR3 cells after 48 hrs by sulforhodamine B assay. Conditions: OVCAR-3, 48 h. It is filed as functional. In outline:
as §1

For data set [15], the system named is NCI/ADR-RES. The data set can be described thus: Antiproliferative activity against human NCI/ADR-RES cells after 48 hrs by sulforhodamine B assay. It is filed as functional. In short, it runs like this: as §1
Data set [16] is described as follows: Antiproliferative activity against human PC3 cells after 48 hrs by sulforhodamine B assay. Format: functional. As to conditions: PC-3, 48 h. In outline:
as §1

Data set [17] relates to U-251. Nature of the data set: Antiproliferative activity against human U251 cells assessed as tumor growth inhibition after 48 hrs by sulforhodamine B assay. It is filed as functional. As to conditions: U-251, 48 h. In outline: as §1

The values that follow come from ChEMBL document CHEMBL3392966, “Antiproliferative activity of synthetic fatty acid amides from renewable resources” (Bioorg Med Chem, 2015).

Values after ≈ are worked out from the molar mass of the structure shown.

The term TGI denotes the concentration giving total growth inhibition. By GI50 is commonly meant the concentration that inhibits growth by half. By LC50 is commonly meant the concentration lethal to half of the exposed cells or organisms.

With `CCCCCCCC/C=C\CCCCCCCC(=O)N1CCCC1`, the TGI with Vero [1] was 10.6 µg/mL (≈ 31.6 µM); in [3] it was 21.9 µg/mL (≈ 65.3 µM); in the data set on 786-0 [4], 23.3 µg/mL (≈ 69.4 µM); in data set [6], 14 µg/mL (≈ 41.7 µM); with NCI-H460 [9] it was 153 µg/mL (≈ 456 µM); in the data set on NCI/ADR-RES [11] it was 5.6 µg/mL (≈ 16.7 µM). The results for the TGI with MCF7 [12] and in the data set on U-251 [17] were greater than 250 µg/mL and 5.8 µg/mL (≈ 17.3 µM), respectively. The 50% growth inhibitory concentration (GI50) in the data set on NCI-H460 [2] was determined as 45.6 µg/mL (≈ 136 µM); in the data set on U-251 [5] it was 3.8 µg/mL (≈ 11.3 µM); in the data set on MCF7 [7], 5.2 µg/mL (≈ 15.5 µM); in the data set with 786-0 [8], 5.2 µg/mL (≈ 15.5 µM); in [14], 11.5 µg/mL (≈ 34.3 µM); in the data set with NCI/ADR-RES [15] it was 0.2 µg/mL (≈ 0.596 µM). Besides, growth in [16] was halved (GI50) at 13 µg/mL (≈ 38.7 µM). Further, the LC50 in the data set on U-251 [10] amounted to 14.2 µg/mL (≈ 42.3 µM); in the data set on Vero [13], 3.9 µg/mL (≈ 11.6 µM).
